{"source": "ChEMBL document CHEMBL1287651", "about": "“Synthesis and in vitro antibacterial activity of fluoroquinolone derivatives containing 3-(N'-alkoxycarbamimidoyl)-4-(alkoxyimino) pyrrolidines” (2010)", "format_in_all_cases": "functional", "key": {"[1]": {"system": "Staphylococcus aureus", "assay": "Antibacterial activity against Staphylococcus aureus ATCC […] after 18 to 24 hrs by twofold serial dilution method", "in_short": "(§1)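 MIC determined by the standard twofold serial dilution method on agar media, screening against Gram-positive and Gram-negative strains. Levofloxacin and gemifloxacin were run alongside as reference drugs.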"}, "[2]": {"system": "Staphylococcus aureus", "assay": "Antibacterial activity against methicillin-resistant Staphylococcus aureus 08-1 after 18 to 24 hrs by twofold serial dilution method", "in_short": "(§2)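 Standard twofold serial agar dilution method on agar media for MIC determination. Screened against representative Gram-positive and Gram-negative strains. Levofloxacin and GMFX served as control drugs.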"}, "[3]": {"system": "Staphylococcus aureus", "assay": "Antibacterial activity against methicillin-sensitive Staphylococcus aureus 08-2 after 18 to 24 hrs by twofold serial dilution method", "in_short": "as §2"}, "[4]": {"system": "Staphylococcus epidermidis", "assay": "Antibacterial activity against methicillin-resistant Staphylococcus epidermidis 09-2 after 18 to 24 hrs by twofold serial dilution method", "in_short": "as §2"}, "[5]": {"system": "Staphylococcus epidermidis", "assay": "Antibacterial activity against methicillin-resistant Staphylococcus epidermidis 09-3 after 18 to 24 hrs by twofold serial dilution method", "in_short": "as §2"}, "[6]": {"system": "Staphylococcus epidermidis", "assay": "Antibacterial activity against methicillin-resistant Staphylococcus epidermidis 09-4 after 18 to 24 hrs by twofold serial dilution method", "in_short": "as §2"}, "[7]": {"system": "Staphylococcus epidermidis", "assay": "Antibacterial activity against methicillin-sensitive Staphylococcus epidermidis 09-3 after 18 to 24 hrs by twofold serial dilution method", "in_short": "as §2"}, "[8]": {"system": "Staphylococcus epidermidis", "assay": "Antibacterial activity against methicillin-sensitive Staphylococcus epidermidis 09-6 after 18 to 24 hrs by twofold serial dilution method", "in_short": "as §2"}, "[9]": {"system": "Streptococcus pneumoniae", "assay": "Antibacterial activity against Streptococcus pneumoniae 08-2 after 18 to 24 hrs by twofold serial dilution method", "in_short": "as §1"}, "[10]": {"system": "Streptococcus pneumoniae", "assay": "Antibacterial activity against Streptococcus pneumoniae 08-4 after 18 to 24 hrs by twofold serial dilution method", "in_short": "as §1"}, "[11]": {"system": "Enterococcus faecium", "assay": "Antibacterial activity against Enterococcus faecium 08-2 after 18 to 24 hrs by twofold serial dilution method", "in_short": "as §1"}, "[12]": {"system": "Enterococcus faecium", "assay": "Antibacterial activity against Enterococcus faecium 08-7 after 18 to 24 hrs by twofold serial dilution method", "in_short": "as §1"}, "[13]": {"system": "Enterococcus faecalis", "assay": "Antibacterial activity against Enterococcus faecalis 08-10 after 18 to 24 hrs by twofold serial dilution method", "in_short": "as §1"}, "[14]": {"system": "Enterococcus faecalis", "assay": "Antibacterial activity against Enterococcus faecalis 08-12 after 18 to 24 hrs by twofold serial dilution method", "in_short": "as §1"}, "[15]": {"system": "Escherichia coli", "assay": "Antibacterial activity against Escherichia coli ATCC 25922 after 18 to 24 hrs by twofold serial dilution method", "in_short": "as §1"}, "[16]": {"system": "Escherichia coli", "assay": "Antibacterial activity against Escherichia coli 08-21 after 18 to 24 hrs by twofold serial dilution method", "in_short": "as §1"}, "[17]": {"system": "Escherichia coli", "assay": "Antibacterial activity against Escherichia coli 08-22 after 18 to 24 hrs by twofold serial dilution method", "in_short": "as §1"}, "[18]": {"system": "Klebsiella pneumoniae", "assay": "Antibacterial activity against Klebsiella pneumoniae 09-21 after 18 to 24 hrs by twofold serial dilution method", "in_short": "as §1"}, "[19]": {"system": "Klebsiella pneumoniae", "assay": "Antibacterial activity against Klebsiella pneumoniae 09-22 after 18 to 24 hrs by twofold serial dilution method", "in_short": "as §1"}, "[20]": {"system": "Klebsiella pneumoniae", "assay": "Antibacterial activity against Klebsiella pneumoniae 09-23 after 18 to 24 hrs by twofold serial dilution method", "in_short": "as §1"}, "[21]": {"system": "Pseudomonas aeruginosa", "assay": "Antibacterial activity against Pseudomonas aeruginosa ATCC 27853 after 18 to 24 hrs by twofold serial dilution method", "in_short": "as §1"}, "[22]": {"system": "Pseudomonas aeruginosa", "assay": "Antibacterial activity against Pseudomonas aeruginosa 09-32 after 18 to 24 hrs by twofold serial dilution method", "in_short": "as §1"}, "[23]": {"system": "Pseudomonas aeruginosa", "assay": "Antibacterial activity against Pseudomonas aeruginosa 09-33 after 18 to 24 hrs by twofold serial dilution method", "in_short": "as §1"}, "[24]": {"system": "Pseudomonas aeruginosa", "assay": "Antibacterial activity against Pseudomonas aeruginosa 09-34 after 18 to 24 hrs by twofold serial dilution method", "in_short": "as §1"}, "[25]": {"system": "Pseudomonas aeruginosa", "assay": "Antibacterial activity against Pseudomonas aeruginosa 09-35 after 18 to 24 hrs by twofold serial dilution method", "in_short": "as §1"}, "[26]": {"system": "Enterococcus faecium", "assay": "Ratio of compound MIC to levofloxacin MIC for Enterococcus faecium 08-7"}, "[27]": {"system": "Klebsiella pneumoniae", "assay": "Ratio of compound MIC to levofloxacin MIC for Klebsiella pneumoniae 09-22"}, "[28]": {"system": "Enterococcus faecium", "assay": "Ratio of compound MIC to gemifloxacin MIC for Enterococcus faecium 08-7"}, "[29]": {"system": "Klebsiella pneumoniae", "assay": "Ratio of compound MIC to gemifloxacin MIC for Klebsiella pneumoniae 09-22"}, "[30]": {"system": "Streptococcus pneumoniae", "assay": "Ratio of compound MIC to levofloxacin MIC for Streptococcus pneumoniae"}}}
{"smiles": "CCO/N=C(/N)C1CN(c2c(F)cc3c(=O)c(C(=O)O)cn4c3c2OC[C@@H]4C)C/C1=N\\OC", "note": "(stereo not given in full)", "values": [{"measurement": "MIC", "setting": "[1]", "value": 0.125, "unit": "µg/mL"}, {"measurement": "MIC", "setting": "[2]", "value": 0.06, "unit": "µg/mL"}, {"measurement": "MIC", "setting": "[3]", "value": 0.125, "unit": "µg/mL"}, {"measurement": "MIC", "setting": "[4]", "value": 0.06, "unit": "µg/mL"}, {"measurement": "MIC", "setting": "[5]", "value": 0.06, "unit": "µg/mL"}, {"measurement": "MIC", "setting": "[6]", "value": 0.06, "unit": "µg/mL"}, {"measurement": "MIC", "setting": "[7]", "value": 0.06, "unit": "µg/mL"}, {"measurement": "MIC", "setting": "[8]", "value": 0.06, "unit": "µg/mL"}, {"measurement": "MIC", "setting": "[9]", "value": 8, "unit": "µg/mL"}, {"measurement": "MIC", "setting": "[10]", "value": 8, "unit": "µg/mL"}, {"measurement": "MIC", "setting": "[11]", "value": "> 128", "unit": "µg/mL"}, {"measurement": "MIC", "setting": "[12]", "value": 0.06, "unit": "µg/mL"}, {"measurement": "MIC", "setting": "[13]", "value": 128, "unit": "µg/mL"}, {"measurement": "MIC", "setting": "[14]", "value": "> 128", "unit": "µg/mL"}, {"measurement": "MIC", "setting": "[15]", "value": 128, "unit": "µg/mL"}, {"measurement": "MIC", "setting": "[16]", "value": "> 128", "unit": "µg/mL"}, {"measurement": "MIC", "setting": "[17]", "value": "> 128", "unit": "µg/mL"}, {"measurement": "MIC", "setting": "[18]", "value": "> 128", "unit": "µg/mL"}, {"measurement": "MIC", "setting": "[19]", "value": 0.5, "unit": "µg/mL"}, {"measurement": "MIC", "setting": "[20]", "value": "> 128", "unit": "µg/mL"}, {"measurement": "MIC", "setting": "[21]", "value": 16, "unit": "µg/mL"}, {"measurement": "MIC", "setting": "[22]", "value": 16, "unit": "µg/mL"}, {"measurement": "MIC", "setting": "[23]", "value": "> 128", "unit": "µg/mL"}, {"measurement": "MIC", "setting": "[24]", "value": "> 128", "unit": "µg/mL"}, {"measurement": "MIC", "setting": "[25]", "value": 16, "unit": "µg/mL"}, {"measurement": "Ratio", "setting": "[26]", "value": 32}, {"measurement": "Ratio", "setting": "[27]", "value": 16}, {"measurement": "Ratio", "setting": "[28]", "value": 32}, {"measurement": "Ratio", "setting": "[29]", "value": 16}]}
{"smiles": "CCO/N=C1\\CN(c2c(F)cc3c(=O)c(C(=O)O)cn(CC)c3c2F)CC1/C(N)=N\\OC", "note": "(stereo not given)", "values": [{"measurement": "MIC", "setting": "[1]", "value": 1, "unit": "µg/mL"}, {"measurement": "MIC", "setting": "[2]", "value": 0.25, "unit": "µg/mL"}, {"measurement": "MIC", "setting": "[3]", "value": 8, "unit": "µg/mL"}, {"measurement": "MIC", "setting": "[4]", "value": 8, "unit": "µg/mL"}, {"measurement": "MIC", "setting": "[5]", "value": 0.25, "unit": "µg/mL"}, {"measurement": "MIC", "setting": "[6]", "value": 0.125, "unit": "µg/mL"}, {"measurement": "MIC", "setting": "[7]", "value": 0.125, "unit": "µg/mL"}, {"measurement": "MIC", "setting": "[8]", "value": 0.25, "unit": "µg/mL"}, {"measurement": "MIC", "setting": "[9]", "value": 0.25, "unit": "µg/mL"}, {"measurement": "MIC", "setting": "[10]", "value": 0.25, "unit": "µg/mL"}, {"measurement": "MIC", "setting": "[11]", "value": "> 128", "unit": "µg/mL"}, {"measurement": "MIC", "setting": "[12]", "value": "> 128", "unit": "µg/mL"}, {"measurement": "MIC", "setting": "[13]", "value": "> 128", "unit": "µg/mL"}, {"measurement": "MIC", "setting": "[14]", "value": "> 128", "unit": "µg/mL"}, {"measurement": "MIC", "setting": "[15]", "value": "> 128", "unit": "µg/mL"}, {"measurement": "MIC", "setting": "[16]", "value": "> 128", "unit": "µg/mL"}, {"measurement": "MIC", "setting": "[17]", "value": "> 128", "unit": "µg/mL"}, {"measurement": "MIC", "setting": "[18]", "value": "> 128", "unit": "µg/mL"}, {"measurement": "MIC", "setting": "[19]", "value": 8, "unit": "µg/mL"}, {"measurement": "MIC", "setting": "[20]", "value": "> 128", "unit": "µg/mL"}, {"measurement": "MIC", "setting": "[21]", "value": 128, "unit": "µg/mL"}, {"measurement": "MIC", "setting": "[22]", "value": "> 128", "unit": "µg/mL"}, {"measurement": "MIC", "setting": "[23]", "value": "> 128", "unit": "µg/mL"}, {"measurement": "MIC", "setting": "[24]", "value": "> 128", "unit": "µg/mL"}, {"measurement": "MIC", "setting": "[25]", "value": "> 128", "unit": "µg/mL"}, {"measurement": "Ratio", "setting": "[30]", "value": 8}]}
